Experimental findings from ChEMBL document CHEMBL1153485, “Synthesis and biological evaluation of novel 1-(4-methoxyphenethyl)-1H-benzimidazole-5-carboxylic acid derivatives and their precursors as antileukemic agents” (Bioorg Med Chem Lett, 2009) are described below.

Common to all, as to format: functional, cell-based
The test system of assay [1] is CCRF-CEM. Kind of assay: Cytotoxicity against human CEM cells. In outline: (§1)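 K562 and CEM cells; IC50 values calculated from both trypan blue counting and MTT assays.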
Assay [2] deals with K562. The experiment in a line: Cytotoxicity against human K562 cells. In outline: as §1
For assay [3], the system named is K562. Kind of assay: Induction of apoptosis in human K562 cells assessed as DNA strand breakage at 100 uM after 72 hrs using ethidium bromide staining by agarose gel electrophoresis.
Assay [4] deals with CCRF-CEM. Kind of assay: Cytotoxicity against human CEM cells at 100 uM within 48 hrs by trypan blue exclusion assay. In outline: (§2)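 Leukemic cells treated with derivatives dissolved in DMSO at […]; DMSO-only cells at the amount used for the top concentration served as vehicle control. Viable cells counted by trypan blue at 24 h intervals until stationary phase.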
Assay [5] deals with K562. Kind of assay: Cytotoxicity against human K562 cells at 250 uM within 48 hrs by trypan blue exclusion assay. In outline:
as §2

Assay [6] relates to K562. Kind of assay: Cytotoxicity against human K562 cells at 100 uM within 48 hrs by trypan blue exclusion assay. In outline:
as §2

Assay [7] concerns CCRF-CEM. Kind of assay: Cytotoxicity against human CEM cells at 250 uM within 48 hrs by trypan blue exclusion assay. An outline of the steps:
as §2

Assay [8] relates to K562. The experiment in a line: Induction of cell cycle arrest at M phase in human K562 cells assessed as reduction in phosphorylated histone H3 level at 10 uM after 24 hrs by Western blot analysis.
Assay [9] relates to K562. The experiment in a line: Cell cycle arrest in human K562 cells assessed as accumulation at S phase at 1 to 10 uM after 8 to 48 hrs by FACS analysis. An outline of the steps: (§3)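 K562 cells treated with […] compound, analysed by FACS for cell cycle distribution; DMSO-treated cells as vehicle control.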
For assay [10], the system named is K562. The experiment in a line: Induction of cell cycle arrest at S phase in human K562 cells assessed as down-regulation of CDK2 at 10 uM after 24 hrs by Western blot analysis.
Assay [11] relates to K562. The experiment in a line: Induction of apoptosis in human K562 cells assessed as DNA strand breakage at 10 uM after 72 hrs using ethidium bromide staining by agarose gel electrophoresis.
The subject of assay [12] is K562. The experiment in a line: Induction of p21 activation in human K562 cells at 5 to 10 uM after 24 hrs by Western blot analysis.
Assay [13] relates to K562. The experiment in a line: Induction of cell cycle arrest in human K562 cells assessed as reduction in PCNA level at 5 to 10 uM after 24 hrs by Western blot analysis.
Assay [14] relates to K562. Kind of assay: Induction of cell cycle arrest at M phase in human K562 cells assessed as reduction in phosphorylated histone H3 level at 5 uM after 24 hrs by Western blot analysis.
In assay [15] the test system is K562. Kind of assay: Induction of apoptosis in human K562 cells assessed as PARP cleavage at 30 uM after 12 hrs by SDS-PAGE. In outline:
(§4)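 K562 cells treated with […] compound for 12 and 24 h; DMSO-treated cells grown 24 h as vehicle control. Lysates separated by SDS-PAGE, transferred to PVDF, probed with specific primary and secondary antibodies for BAD, BCL2 and PARP.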

The subject of assay [16] is K562. Kind of assay: Induction of cell cycle arrest at G2/M phase in human K562 cells assessed as down-regulation of cyclin B1 at 5 to 10 uM after 24 hrs by Western blot analysis.
The test system of assay [17] is K562. Kind of assay: Induction of apoptosis in human K562 cells assessed as upregulation of BAD protein at 30 uM by SDS-PAGE. The following applies: TDE = time-dependent effect. An outline of the steps:
as §4

In assay [18] the test system is K562. Kind of assay: Induction of apoptosis in human K562 cells assessed as down-regulation of BCL2 protein at 30 uM after 12 hrs by SDS-PAGE. In outline: as §4
For assay [19], the system named is K562. The experiment in a line: Cell cycle arrest in human K562 cells assessed as accumulation at G2/M phase at 1 to 10 uM after 8 to 48 hrs by FACS analysis. In outline:
as §3

Active and inactive are the calls of the source. The calls are words filed in the database; no cut-off is given here. Where only a bound is given, the exact number is not on record here.

On to `COc1ccc(CCn2c(-c3c(F)cccc3F)nc3cc(C(=O)O)ccc32)cc1`, for which the figures for the concentration for half-maximal inhibition (IC50) in the assay with CCRF-CEM [1] and in the assay with K562 [2] were 85 µM and 80 µM, respectively.

Turning to `COc1ccc(CCn2c(-c3ccc(C(C)(C)C)cc3)nc3cc(C(=O)O)ccc32)cc1`, the 50% inhibitory concentration (IC50) came out at 42 µM in the assay with CCRF-CEM [1] and 40 µM with K562 [2]. In the assay on K562 [3], the outcome was Active.

For `COC(=O)c1ccc2c(c1)nc(-c1ccc([N+](=O)[O-])cc1)n2CCc1ccc(OC)cc1`, the IC50 was 122 µM in the assay on CCRF-CEM [1] and 120 µM with K562 [2].

In the case of `COC(=O)c1ccc2c(c1)nc(-c1ccccc1)n2CCc1ccc(OC)cc1`, the half-inhibitory concentration (IC50) in the assay on CCRF-CEM [1] came out at 65 µM; with K562 [2] it was 64 µM. In addition, the result in the assay with CCRF-CEM [4], in the assay with K562 [5], in the assay with K562 [6] and with CCRF-CEM [7] was Active.

For `COC(=O)c1ccc2c(c1)nc(-c1ccc(C(C)(C)C)cc1)n2CCc1ccc(OC)cc1`, the 50% inhibitory concentration (IC50) in the assay on CCRF-CEM [1] is 68 µM; in the assay on K562 [2], 70 µM. The outcome with CCRF-CEM [4], in the assay on K562 [5], in the assay on K562 [6] and in the assay with CCRF-CEM [7] was Active.

For `COc1ccc(CCn2c(-c3ccccc3F)nc3cc(C(=O)O)ccc32)cc1`, the IC50 came out at 244 µM in the assay on CCRF-CEM [1] and 240 µM with K562 [2].

Consider `COc1ccc(CCn2c(-c3ccc(Cl)cc3Cl)nc3cc(C(=O)O)ccc32)cc1`, for which the results for the IC50 in the assay on CCRF-CEM [1] and in the assay on K562 [2] were 102 µM and 110 µM, respectively. Also, the outcome with CCRF-CEM [4], in the assay with K562 [5], with K562 [6] and in the assay with CCRF-CEM [7] was Active.

For the compound `COc1ccc(CCn2c(-c3ccc(N)cc3)nc3cc(C(=O)O)ccc32)cc1`, the IC50 in the assay on CCRF-CEM [1] and with K562 [2] was more than 250 µM throughout.

Turning to `COc1ccc(CCn2c(-c3ccc(F)c(N)c3)nc3cc(C(=O)O)ccc32)cc1`, the half-maximal inhibitory concentration (IC50) with CCRF-CEM [1] turned out to be 182 µM; with K562 [2], 180 µM.

Take `COC(=O)c1ccc2c(c1)nc(-c1cccc(Br)c1)n2CCc1ccc(OC)cc1`: the IC50 in the assay on CCRF-CEM [1] and with K562 [2] was more than 250 µM throughout.

As for `COC(=O)c1ccc2c(c1)nc(-c1ccc(F)c(N)c1)n2CCc1ccc(OC)cc1`, the concentration for half-maximal inhibition (IC50) in the assay on CCRF-CEM [1] was 75 µM; with K562 [2], 78 µM.

Turning to `COC(=O)c1ccc2c(c1)nc(-c1ccc(F)c([N+](=O)[O-])c1)n2CCc1ccc(OC)cc1`, the IC50 was determined as 4 µM with CCRF-CEM [1] and 3 µM in the assay on K562 [2]. For the same compound, the result in the assay on K562 [8], in the assay on K562 [9], in the assay with K562 [10], with CCRF-CEM [4], in the assay with K562 [11] and in the assay with K562 [12] was Active. Moreover, the outcome in the assay on K562 [13], in the assay with K562 [14], with K562 [15], in the assay on K562 [16], in the assay on K562 [18] and with K562 [19] was Active. The result in the assay on K562 [5], in the assay on K562 [6] and in the assay on CCRF-CEM [7] was Active. The Activity result in the assay with K562 [17] was “tde”.

On to `COC(=O)c1ccc2c(c1)nc(-c1c(F)cccc1F)n2CCc1ccc(OC)cc1`, for which the results for the 50% inhibitory concentration (IC50) in the assay with CCRF-CEM [1] and in the assay on K562 [2] were 85 µM and 84 µM, respectively. Besides, the result in the assay on CCRF-CEM [4], with K562 [5], with K562 [6] and in the assay with CCRF-CEM [7] was Active.

For the compound `COc1ccc(CCn2c(-c3cccc(OC)c3)nc3cc(C(=O)O)ccc32)cc1`, the concentration for half-maximal inhibition (IC50) with CCRF-CEM [1] was 195 µM; with K562 [2], 200 µM.

With `COC(=O)c1ccc2c(c1)nc(-c1ccc(N)cc1)n2CCc1ccc(OC)cc1`, the IC50 in the assay with CCRF-CEM [1] amounted to 175 µM; in the assay with K562 [2], 180 µM.

On to `COC(=O)c1ccc2c(c1)nc(-c1ccc(Cl)cc1Cl)n2CCc1ccc(OC)cc1`, for which the IC50 in the assay on CCRF-CEM [1] and in the assay with K562 [2] was more than 250 µM each time.

For the compound `COC(=O)c1ccc2c(c1)nc(-c1cccc(OC)c1)n2CCc1ccc(OC)cc1`, the values for the IC50 with CCRF-CEM [1] and in the assay on K562 [2] were 138 µM and 136 µM, respectively. Besides, the outcome with CCRF-CEM [4], in the assay with K562 [5], with K562 [6] and in the assay with CCRF-CEM [7] was Active.

With `COc1ccc(CCn2c(-c3cccc(Br)c3)nc3cc(C(=O)O)ccc32)cc1`, the IC50 in the assay on CCRF-CEM [1] amounted to 120 µM; in the assay with K562 [2], 124 µM. For the same compound, the result in the assay on CCRF-CEM [4], in the assay on K562 [5], in the assay with K562 [6] and in the assay on CCRF-CEM [7] was Active.

Consider `COC(=O)c1ccc2c(c1)nc(-c1ccccc1F)n2CCc1ccc(OC)cc1`, for which the IC50 with CCRF-CEM [1] was found to be 55 µM; in the assay on K562 [2], 56 µM. Also, the outcome in the assay with CCRF-CEM [4], in the assay on K562 [3], with K562 [5], with K562 [6] and with CCRF-CEM [7] was Active.

As for `COc1ccc(CCn2c(-c3ccccc3)nc3cc(C(=O)O)ccc32)cc1`, the IC50 in the assay with CCRF-CEM [1] and in the assay on K562 [2] was more than 250 µM throughout.

On to `COc1ccc(CCn2c(-c3ccc([N+](=O)[O-])cc3)nc3cc(C(=O)O)ccc32)cc1`, for which the IC50 with CCRF-CEM [1] was determined as 245 µM; in the assay on K562 [2], 250 µM.

Consider `COc1ccc(CCn2c(-c3ccc(F)c([N+](=O)[O-])c3)nc3cc(C(=O)O)ccc32)cc1`, for which the IC50 in the assay with CCRF-CEM [1] worked out at 132 µM; in the assay with K562 [2] it was 135 µM.
